In paper PMC8694313 (RSC Advances, 2021):
Converted amounts (≈) assume the structure as drawn.

Legend:
[1] = test system: carrageenan-induced paw edema; experiment: Carrageenan induced hind paw edema assay; assay type: in vivo; details: rat, 100 mg kg^−1 p.o., mean ± SEM
How it was run: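 Rats, six per group, acclimatized one week (25 ± 2 °C, 12 h light/dark, standard pellets, water ad libitum). […] Paw volume measured by plethysmometer displacement to the lateral malleolus at 1, 3 and 6 h. Mean ± SEM.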

[2] = test system: cotton pellet induced granuloma; experiment: Cotton pellets induced granuloma assay; assay type: in vivo; details: rat, 100 mg kg^−1 p.o. for 8 d, mean ± SEM
How it was run: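 Two sterile 10 mg cotton pellets implanted ventrally in rats, six per group. […] On day 9 rats were killed under excess ether. Pellets were freed of tissue and weighed wet, then dried at 55 °C for 6 h or to constant weight. Granuloma equals dry weight minus cotton weight. Mean ± SEM.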

Staphylococcus aureus = experiment: In vitro antibacterial MIC determination; assay type: cell-based
How it was run: (§1)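 Bacteria grown on nutrient agar, subcultured to log phase in nutrient broth, then diluted in sterile saline to about 10^5–10^6 CFU mL−1. Test compounds diluted in acetone, DMSO or diethyl ether (ether preferred). Saturated disks placed on spread-plated inoculum and incubated at 37 °C for 24 h. MIC determined across different compound concentrations, with streptomycin as standard.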

Aspergillus flavus = experiment: In vitro antifungal MIC, poison plate technique; assay type: cell-based
COX-2 = target: T1, COX-2 (Ovis aries, UniProt P79208); experiment: Colorimetric COX; assay type: biochemical, ovine; details: read-out: % inhibition of COX, COX-2
T1 sequence (P79208 17-603): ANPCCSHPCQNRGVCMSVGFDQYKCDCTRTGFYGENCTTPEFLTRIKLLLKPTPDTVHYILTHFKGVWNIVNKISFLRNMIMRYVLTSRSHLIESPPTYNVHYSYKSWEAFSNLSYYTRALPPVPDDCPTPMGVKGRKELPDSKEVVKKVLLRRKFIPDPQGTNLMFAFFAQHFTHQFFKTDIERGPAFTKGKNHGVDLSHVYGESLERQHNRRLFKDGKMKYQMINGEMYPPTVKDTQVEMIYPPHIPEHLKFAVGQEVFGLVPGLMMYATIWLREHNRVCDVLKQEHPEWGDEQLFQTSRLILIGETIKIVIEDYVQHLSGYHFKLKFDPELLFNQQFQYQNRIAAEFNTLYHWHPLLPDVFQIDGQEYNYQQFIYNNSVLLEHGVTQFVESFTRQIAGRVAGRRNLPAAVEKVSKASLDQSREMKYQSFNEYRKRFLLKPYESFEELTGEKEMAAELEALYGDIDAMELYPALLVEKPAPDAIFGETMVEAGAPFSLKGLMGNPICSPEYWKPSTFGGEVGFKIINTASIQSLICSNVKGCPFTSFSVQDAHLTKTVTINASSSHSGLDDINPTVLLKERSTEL

Bacillus subtillis = experiment: In vitro antibacterial MIC determination; assay type: cell-based
How it was run: as §1

Pseudomonas aeruginosa = experiment: In vitro antibacterial MIC determination; assay type: cell-based
How it was run: as §1

Escherichia coli = experiment: In vitro antibacterial MIC determination; assay type: cell-based
How it was run: as §1

Aspergillus niger = experiment: In vitro antifungal MIC, poison plate technique; assay type: cell-based
Rhizopus arrhizus = experiment: In vitro antifungal MIC, poison plate technique; assay type: cell-based
COX-1 = target: T2, COX-1 (Ovis aries, UniProt P05979); experiment: Colorimetric COX; assay type: biochemical, ovine; details: read-out: % inhibition of COX, COX-1
T2 sequence (P05979 25-600): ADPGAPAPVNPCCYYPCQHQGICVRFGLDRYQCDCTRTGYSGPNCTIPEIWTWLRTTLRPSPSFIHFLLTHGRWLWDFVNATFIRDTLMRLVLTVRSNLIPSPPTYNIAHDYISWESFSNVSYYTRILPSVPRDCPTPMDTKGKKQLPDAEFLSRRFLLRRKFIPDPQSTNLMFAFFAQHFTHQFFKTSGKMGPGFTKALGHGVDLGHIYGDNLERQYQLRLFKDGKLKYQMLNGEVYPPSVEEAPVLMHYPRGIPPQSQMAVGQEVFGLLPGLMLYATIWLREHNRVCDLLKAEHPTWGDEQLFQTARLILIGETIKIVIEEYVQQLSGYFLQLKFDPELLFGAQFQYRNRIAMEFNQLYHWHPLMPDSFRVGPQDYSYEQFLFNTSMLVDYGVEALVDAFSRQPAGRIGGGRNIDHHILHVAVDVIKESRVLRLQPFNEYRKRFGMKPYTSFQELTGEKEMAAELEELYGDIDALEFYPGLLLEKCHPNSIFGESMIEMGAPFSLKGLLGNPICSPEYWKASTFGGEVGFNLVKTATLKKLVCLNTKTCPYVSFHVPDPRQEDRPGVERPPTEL

RAW 264.7 cells [3] = experiment: Nitrite; assay type: cell-based, murine; details: RAW 264.7, 100 μM and 200 μM pre-treatment; Fig. 5
How it was run: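 RAW 264.7 cells (1 × 10^6) seeded in flasks and left to adhere overnight. Pretreated 1 h with test compound (100 or 200 μM), then 100 μM LPS for 24 h at 37 °C, 5% CO2. Supernatant mixed with an equal volume of Griess reagent (0.1% naphthylethylenediamine and 1% sulfanilamide, 1:1, in 5% phosphoric acid) for 10 min in the dark at room temperature; A540 read. Nitrite quantified from a NaNO2 standard curve (0.1–6.25 μM), expressed as μmol NO2−/mg protein. Triplicates.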

RAW 264.7 cells [4] = experiment: MTT assay, LPS-induced inflammation in RAW 264.7; assay type: cell-based, murine; details: RAW 264.7, pre-treatment 100 μM and 200 μM, then LPS; Fig. 4
How it was run: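 Mouse RAW 264.7 macrophages kept in high-glucose DMEM with 10% heat-inactivated FBS and 1% penicillin–streptomycin at 37 °C, 5% CO2. Cells seeded at 5 × 10^5 cells per mL, pretreated 1 h with test compound (100 or 200 μM), then stimulated with […] for 24 h. Medium replaced; 0.5 mg mL−1 MTT for 3 h; formazan dissolved in DMSO; OD read at 540 nm. Percent inflammation derived by subtracting percent viability relative to control.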

| SMILES | Paw volume ([1]; 1 h after carrageenan) [mL] | Paw volume ([1]; 3 h after carrageenan) [mL] | Paw volume ([1]; 6 h after carrageenan) [mL] | Weight, Dry (cotton pellet) [2] [mg] | Weight, Wet (cotton pellet) [2] [mg] | MIC (Staphylococcus aureus) [µg/mL] | MIC (Aspergillus flavus) [µg/mL] | inhibition at 100 µM (COX-2) [%] | inhibition at 200 µM (COX-2) [%] | MIC (Bacillus subtillis) [µg/mL] | MIC (Pseudomonas aeruginosa) [µg/mL] | MIC (Escherichia coli) [µg/mL] | MIC (Aspergillus niger) [µg/mL] | MIC (Rhizopus arrhizus) [µg/mL] | inhibition at 100 µM (COX-1) [%] | inhibition at 200 µM (COX-1) [%] | inhibition of LPS-induced NO production (RAW 264.7 cells [3]) | anti-inflammatory activity against LPS induced cell death / inflammation (MTT) (RAW 264.7 cells [4]) |
| --- | --- | --- | --- | --- | --- | --- | --- | --- | --- | --- | --- | --- | --- | --- | --- | --- | --- | --- |
| Cc1ccc(-c2cc(C(F)(F)F)nn2-c2ccc(S(N)(=O)=O)cc2)cc1 [Celecoxib, reference compound] | 0.80 ± 0.50 | 0.98 ± 0.92 | 1.58 ± 0.22 | 78.80 ± 3.24 | 150.14 ± 3.46 |  |  |  |  |  |  |  |  |  |  |  |  |  |
| O=S(=O)(NC[C@@H](O)[C@@H]1CCc2cc(F)ccc2O1)c1ccc(F)cc1 [Compound 8a, N-((R)-2-((S)-6-Fluorochroman-2-yl)-2-hydroxyethyl)-4-fluorobenzenesulfonamide] |  |  |  |  |  | 21.9 ± 0.33 (≈ 59.2 µM) | 23.1 ± 0.25 (≈ 62.4 µM) | 23.5 ± 0.55 | 38.64 ± 0.33 | 31.6 ± 1.03 (≈ 85.5 µM) | 31.9 ± 1.04 (≈ 86.3 µM) | 30.1 ± 0.72 (≈ 81.6 µM) | 22.3 ± 0.27 (≈ 60.4 µM) | 22.8 ± 0.54 (≈ 61.7 µM) | 37.3 ± 0.32 | 45.5 ± 0.77 |  |  |
| O=S(=O)(NC[C@@H](O)[C@@H]1CCc2cc(F)ccc2O1)c1ccc(Br)cc1 [Compound 8b, 4-Bromo-N-((R)-2-((S)-6-fluorochroman-2-yl)-2-hydroxyethyl)benzenesulfonamide] | 0.52 ± 0.18 | 0.80 ± 0.38 | 1.06 ± 0.27 | 84.10 ± 1.67 | 182.50 ± 1.77 | 17.9 ± 0.61 (≈ 41.6 µM) | 17.81 ± 0.16 (≈ 41.4 µM) | 34.4 ± 0.66 | 60.04 ± 0.24 | 15.08 ± 0.08 (≈ 35 µM) | 22.4 ± 0.4 (≈ 52.1 µM) | 12.7 ± 0.87 (≈ 29.5 µM) | 20.4 ± 0.87 (≈ 47.4 µM) | 20.2 ± 0.65 (≈ 47 µM) | 46.1 ± 0.22 | 68.78 ± 0.43 | strong inhibition | strong anti-inflammatory activity |
| O=S(=O)(NC[C@@H](O)[C@@H]1CCc2cc(F)ccc2O1)c1cccs1 [Compound 8c, N-((R)-2-((S)-6-Fluorochroman-2-yl)-2-hydroxyethyl)thiophene-2-sulfonamide] | 0.60 ± 0.64 | 0.88 ± 0.31 | 1.11 ± 0.13 | 91.30 ± 1.72 | 148.62 ± 1.85 | 19.7 ± 0.62 (≈ 55 µM) | 16.7 ± 0.7 (≈ 46.8 µM) | 40.4 ± 0.1 | 61.2 ± 0.72 | 21.6 ± 0.44 (≈ 60.4 µM) | 22.2 ± 0.63 (≈ 62.1 µM) | 17.1 ± 0.47 (≈ 47.9 µM) | 18.1 ± 0.46 (≈ 50.6 µM) | 22.2 ± 0.83 (≈ 62.2 µM) | 51.1 ± 0.62 | 70.07 ± 0.7 | strong inhibition | strong anti-inflammatory activity |
| O=[N+]([O-])c1cc(S(=O)(=O)NC[C@@H](O)[C@@H]2CCc3cc(F)ccc3O2)ccc1Cl [Compound 8d, 4-Chloro-N-((R)-2-((S)-6-Fluorochroman-2-yl)-2-hydroxyethyl)-3-nitrobenzenesulfonamide] | 0.78 ± 0.88 | 1.08 ± 0.40 | 1.50 ± 0.64 |  |  | 17.4 ± 0.4 (≈ 40.5 µM) | 17 ± 0.7 (≈ 39.6 µM) | 39.3 ± 0.77 | 63.88 ± 0.46 | 18.3 ± 0.21 (≈ 42.5 µM) | 27.4 ± 0.65 (≈ 63.6 µM) | 24.2 ± 0.72 (≈ 56.1 µM) | 15.3 ± 0.15 (≈ 35.5 µM) | 18.6 ± 0.65 (≈ 43.3 µM) | 53.88 ± 0.3 | 69.64 ± 0.18 | strong inhibition | strong anti-inflammatory activity |
| COC(=O)NC[C@@H](O)[C@@H]1CCc2cc(F)ccc2O1 [Compound 9a, Methyl ((R)-2-((S)-6-fluorochroman-2-yl)-2-hydroxyethyl)carbamate] | 0.72 ± 0.72 | 1.06 ± 0.52 | 1.56 ± 0.33 |  |  | 16.6 ± 0.35 (≈ 61.5 µM) | 12.7 ± 0.8 (≈ 47 µM) | 18.1 ± 0.88 | 52.42 ± 0.21 | 20.5 ± 0.76 (≈ 76.1 µM) | 19.5 ± 1.25 (≈ 72.3 µM) | 21.7 ± 1.06 (≈ 80.6 µM) | 11.2 ± 1.08 (≈ 41.6 µM) | 14.2 ± 0.69 (≈ 52.7 µM) | 50.66 ± 0.33 | 75.33 ± 0.14 | strong inhibition | strong anti-inflammatory activity |
| O=C(NC[C@@H](O)[C@@H]1CCc2cc(F)ccc2O1)OCC(Cl)(Cl)Cl [Compound 9b, 2,2,2-Trichloroethyl ((R)-2-((S)-6-fluorochroman-2-yl)-2-hydroxyethyl)carbamate] | 0.76 ± 0.48 | 0.88 ± 0.16 | 1.50 ± 0.25 |  |  | 20.32 ± 0.06 (≈ 52.6 µM) | 23.8 ± 0.67 (≈ 61.6 µM) | 37.7 ± 0.35 | 63.6 ± 0.32 | 26 ± 0.42 (≈ 67.2 µM) | 30.36 ± 0.22 (≈ 78.5 µM) | 21.1 ± 0.45 (≈ 54.7 µM) | 24.7 ± 0.7 (≈ 63.9 µM) | 19.2 ± 0.48 (≈ 49.8 µM) | 43.1 ± 0.8 | 69.02 ± 0.5 |  |  |
| CC(C)COC(=O)NC[C@@H](O)[C@@H]1CCc2cc(F)ccc2O1 [Compound 9c, Isobutyl ((R)-2-((S)-6-fluorochroman-2-yl)-2-hydroxyethyl)carbamate] |  |  |  |  |  | 19 ± 1.08 (≈ 61.2 µM) | 19.8 ± 0.37 (≈ 63.6 µM) | 24.3 ± 0.2 | 41.66 ± 0.23 | 26.1 ± 0.3 (≈ 83.8 µM) | 28.8 ± 0.6 (≈ 92.5 µM) | 22.7 ± 0.26 (≈ 73 µM) | 19.3 ± 0.47 (≈ 62.1 µM) | 25.6 ± 0.48 (≈ 82.1 µM) | 39.6 ± 0.08 | 51.64 ± 0.32 |  |  |
| CCOC(=O)NC[C@@H](O)[C@@H]1CCc2cc(F)ccc2O1 [Compound 9d, Ethyl((R)-2-((S)-6-fluorochroman-2-yl)-2-hydroxyethyl)carbamate] |  |  |  |  |  | 18.1 ± 0.8 (≈ 63.8 µM) | 25.2 ± 0.66 (≈ 89 µM) | 29.7 ± 0.75 | 38.59 ± 0.29 | 27.7 ± 0.44 (≈ 97.6 µM) | 31.7 ± 0.88 (≈ 112 µM) | 27.2 ± 0.92 (≈ 96.1 µM) | 28.46 ± 0.14 (≈ 100 µM) | 31.3 ± 0.45 (≈ 110 µM) | 41.4 ± 0.62 | 52.16 ± 0.3 |  |  |
| [H]/N=C(/N)N[C@H]1[C@H](O)[C@@H](O)[C@H](O[C@@H]2O[C@@H](C)[C@](O)(C=O)[C@H]2O[C@@H]2O[C@@H](CO)[C@H](O)[C@@H](O)[C@@H]2NC)[C@@H](N/C(N)=N\[H])[C@@H]1O [Streptomycin, reference compound] |  |  |  |  |  | 18.6 ± 1.07 (≈ 32.1 µM) |  |  |  | 25.4 ± 0.48 (≈ 43.7 µM) | 28.2 ± 0.8 (≈ 48.5 µM) | 26.4 ± 1.12 (≈ 45.4 µM) |  |  |  |  |  |  |
